The results in this text go back to ChEMBL document CHEMBL1121432, “Tricyclics with analgesic and antidepressant activity. 1. [[(Alkylamino)ethyl]thio]dibenz[b,f]oxepins and 10,11-dihydro derivatives” (1980).

SMILES strings stand for the structures. A value given as a limit tells only on which side of the number the result lay.

Common to all, as to type: functional
The test system of assay [1] is Mus musculus. Briefly: Delay in response to noxious heat stimuli in mice by tail flick method after subcutaneous administration. Conditions: sc. For orientation: In hot-plate and tail-flick tests a longer latency is read as antinociception.
In assay [2] the test system is Mus musculus. Briefly: Anticonvulsant activity to prevent pentamethylenetetrazole (MTZ) induced lethality in mice after oral administration.
The test system of assay [3] is Mus musculus. Briefly: Antidepressant activity to prevent tetrabenazine induced ptosis (TBZ) in mice after intraperitoneal administration. Conditions: ip.
Assay [4] has as its system Mus musculus. Briefly: Analgesic activity for the inhibition of phenylquinone induced writhing (PQW) after subcutaneous administration to mice. Conditions: sc.
Assay [5] deals with Mus musculus. Briefly: Antipsychotic activity to prevent amphetamine induced lethality in mice after oral administration. In short, it runs like this:
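Male CD-1 mice in groups of ten, 18-28 g, dosed orally; controls got distilled water-Tween 80. d-Amphetamine sulfate 21 mg/kg sc 60 min post-drug, then aggregated five per wire cage at 80-84 °F. Dead mice replaced by marked untreated mice every 15 min. Deaths counted at 5 h post-amphetamine.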

In assay [6] the test system is Mus musculus. Briefly: Tested for analgesic activity for the inhibition of phenylquinone induced writhing (PQW) after oral administration to mice.

As usually defined, the ED50 is the dose that gives a 50% effect, or the effect in half of the subjects. Lower therefore signals an effect at a small dose. For the compound `CCNCCSC1Cc2ccccc2Oc2ccccc21` (centres undefined), the ED50 in assay [1] is > 25 mg/kg; in assay [2] it was > 50 mg/kg; in assay [3] it was 20 mg/kg; in assay [4], 6.6 mg/kg.
Take `CNCCSC1Cc2ccccc2Oc2ccc(F)cc21` (centres undefined): the ED50 in assay [1] was 5.1 mg/kg; in assay [2], 31.6 mg/kg; in assay [3], 0.8 mg/kg; in assay [5] it was > 20 mg/kg.
As to `CCN(CC)CCSC1=Cc2ccccc2Oc2ccccc21`, the ED50 in assay [1] was > 25 mg/kg; in assay [2], > 50 mg/kg; in assay [3], > 20 mg/kg; in assay [4], 25 mg/kg; in assay [5] it was > 20 mg/kg.
`c1ccc(CCNCCSC2Cc3ccccc3Oc3ccccc32)cc1` (centres undefined): the ED50 is > 25 mg/kg in assay [1]; > 50 mg/kg in assay [2]; > 20 mg/kg in assay [3]; 9.3 mg/kg in assay [4]; 23 mg/kg in assay [5].
On to `C1=C(SCCNCCc2ccccc2)c2ccccc2Oc2ccccc21`, for which the ED50 in assay [1] was > 25 mg/kg; in assay [2] it was > 50 mg/kg; in assay [3], > 20 mg/kg; in assay [4] it was 13.6 mg/kg; in assay [5], > 20 mg/kg.
As to `CN(C)CCSC1Cc2ccccc2Oc2ccc(F)cc21` (centres undefined), the median effective dose (ED50) was 7.9 mg/kg in assay [1], 52.3 mg/kg in assay [2], 2 mg/kg in assay [3] and > 20 mg/kg in assay [5].
On to `Fc1ccc2c(c1)C(SCCNCC1CC1)Cc1ccccc1O2` (centres undefined), for which the ED50 in assay [1] is > 25 mg/kg; in assay [2], > 50 mg/kg; in assay [3] it was > 20 mg/kg; in assay [4], 10.7 mg/kg; in assay [5], > 20 mg/kg.
As for `CCN(CC)CCSC1Cc2ccccc2Oc2ccc(Cl)cc21` (centres undefined), the median effective dose (ED50) is > 25 mg/kg in assay [1], > 50 mg/kg in assay [2], > 20 mg/kg in assay [3] and 14.8 mg/kg in assay [4].
In the case of `CCN(CC)CCSC1=Cc2ccccc2Oc2ccc(SC)cc21`, the ED50 was > 25 mg/kg in assay [1]; > 50 mg/kg in assay [2]; > 20 mg/kg in assay [3]; > 25 mg/kg in assay [4]; > 20 mg/kg in assay [5].
Consider `C=CCNCCSC1Cc2ccccc2Oc2ccc(F)cc21` (centres undefined), for which the ED50 in assay [1] is > 25 mg/kg; in assay [2], > 50 mg/kg; in assay [3], 3.5 mg/kg; in assay [4], 10.6 mg/kg; in assay [5] it was > 20 mg/kg.
For the compound `Fc1ccc2c(c1)C(SCCNCCc1ccccc1)Cc1ccccc1O2` (centres undefined), the ED50 in assay [1] was > 25 mg/kg; in assay [2], > 50 mg/kg; in assay [4], > 10 mg/kg; in assay [5], > 20 mg/kg.
Take `CCN(CC)CCSC1Cc2ccccc2Oc2ccccc21` (centres undefined): the ED50 in assay [1] was > 25 mg/kg; in assay [2], > 50 mg/kg; in assay [3] it was > 20 mg/kg; in assay [4] it was 6.9 mg/kg; in assay [5], > 20 mg/kg.
Turning to `C#CCN(C)CCSC1=Cc2ccccc2Oc2ccccc21`, the ED50 in assay [1] was > 25 mg/kg; in assay [2], > 50 mg/kg; in assay [3], 12.2 mg/kg; in assay [4], 25 mg/kg.
Turning to `CCN(C)CCSC1=Cc2ccccc2Oc2ccccc21`, the ED50 in assay [1] was > 25 mg/kg; in assay [2], > 50 mg/kg; in assay [3] it was 20 mg/kg; in assay [4] it was 25 mg/kg.
Regarding `CCN(C)CCSC1=Cc2ccccc2Oc2ccc(SC)cc21`, the ED50 was > 25 mg/kg in assay [1], > 50 mg/kg in assay [2], 25 mg/kg in assay [4] and > 20 mg/kg in assay [5].
For `CC(C)=CCN1CC[C@]2(C)c3cc(O)ccc3C[C@H]1[C@H]2C` [(+)-PENTAZOCINE] the same measures were 14.6 mg/kg, > 25 mg/kg, 2.4 mg/kg and > 20 mg/kg.
As to `CN(C)CCCN1c2ccccc2Sc2ccc(Cl)cc21` [CHLORPROMAZINE], the 50% effective dose (ED50) was > 50 mg/kg in assay [2] and 2.8 mg/kg in assay [5].
The matching figures for `CN1C(=O)CN=C(c2ccccc2)c2cc(Cl)ccc21` [DIAZEPAM]: 1.4 mg/kg and > 20 mg/kg.
As for `CNCCSC1=Cc2ccccc2Oc2ccc(F)cc21` [FLURADOLINE], the ED50 was 11.3 mg/kg in assay [1]; > 50 mg/kg in assay [2]; 24.7 mg/kg in assay [6]; 0.32 mg/kg in assay [3]; > 50 mg/kg in assay [5].
`CN(C)CCCN1c2ccccc2CCc2ccccc21` [IMIPRAMINE]: the ED50 in assay [1] is > 25 mg/kg; in assay [2], 50 mg/kg; in assay [3], 1.3 mg/kg; in assay [4], 11 mg/kg; in assay [5], > 20 mg/kg.
Turning to `CN1CC[C@]23c4c5ccc(O)c4O[C@H]2[C@@H](O)C=C[C@H]3[C@H]1C5` [MORPHINE], the ED50 is > 25 mg/kg in assay [2], 8.1 mg/kg in assay [3], 0.36 mg/kg in assay [4] and > 20 mg/kg in assay [5].
